Results from ChEMBL document CHEMBL1156277, “Discovery of N-methyl-4-(4-methoxyanilino)quinazolines as potent apoptosis inducers. Structure-activity relationship of the quinazoline ring” (Bioorg Med Chem Lett, 2010).

Columns and labels:
NCI-H1299 = assay: Induction of apoptosis in human H1299 cells assessed as caspase activation; assay type: functional, cell-based
Outline: (§1)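 Cell- and caspase-based HTS assay in human breast cancer T47D and human non-small cell lung cancer H1299 cells. Caspase-3 activation was read with fluorescent caspase-3 substrates and reported as EC50. Data are the mean of three or more experiments ± SEM.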

T47D [1] = assay: Selectivity ratio EC50 for human H1299 cells over EC50 for human T47D cells; assay type: functional
T47D [2] = assay: Induction of apoptosis in human T47D cells assessed as caspase activation; assay type: functional, cell-based; outline: as §1
[3] = Ratio of AUC in brain to plasma in mouse at 2.5 mg/kg, iv; assay type: ADME, organism-based; set-up: dose 2.5 mg/kg, route intravenous; conditions: brain and plasma, read-out: Ratio AUC
Outline: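 Mice got a single intravenous dose. Compound levels in plasma from blood samples and in homogenized whole brain were determined by LC–MS/MS. Brain/plasma ratio was calculated from the areas under the concentration–time curves.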

[4] = Inhibition of tubulin polymerization

SMILES	EC50 (NCI-H1299)	EC50 (T47D [2])	Kp [3]	IC50 [4]	Selectivity ratio (T47D [1])
COc1ccc(N(C)c2nc(C)nc3cc(N=[N+]=[N-])ccc23)cc1	130 nM	110 nM			1.2
COc1ccc(N(C)c2nc(C)nc3cc([N+](=O)[O-])ccc23)cc1	> 10000 nM	> 10000 nM			2
COc1ccc(N(C)c2nc(C)nc3nccnc23)cc1	36 nM	29 nM	2.1		1.2
COc1ccc(N(C)c2nc(C)nc3ccccc23)cc1 [VERUBULIN]	7 nM			2000 nM	
COc1ccc(N(C)c2nccc3ccccc23)cc1	960 nM	600 nM		400 nM	2
COc1ccc(N(C)c2nc(C)nc3ncccc23)cc1	21 nM	15 nM	1.8		1.4
COc1ccc(N(C)c2nc(C)nc3ccc(N)cc23)cc1	14 nM	8 nM	3.6		2
COc1ccc(N(C)c2nc(C)nc3ccc([N+](=O)[O-])cc23)cc1	130 nM	400 nM			0.33
COc1ccc(N(C)c2nc(C)nc3ccc(N(C)C)cc23)cc1	1400 nM	450 nM			3.1

More lines, main results first:

EC50 (NCI-H1299)	EC50 (T47D [2])	Kp [3]	IC50 [4]	SMILES	Selectivity ratio (T47D [1])
8 nM	4 nM		400 nM	COc1ccc(N(C)c2nc(C)nc3cccc(OC)c23)cc1	2
1400 nM	960 nM			COc1ccc(N(C)c2nc(C)nc3ccc(NC(C)=O)cc23)cc1	1.5
45 nM	17 nM			COc1ccc(N(C)c2nnnc3ccccc23)cc1	2
570 nM	780 nM		2000 nM	COc1ccc(N(C)c2nc(C)nc3cc(N)ccc23)cc1	0.73
26 nM	21 nM	9.2		COc1ccc(N(C)c2ccnc3ccccc23)cc1	2
